According to ChEMBL document CHEMBL3352197, “Design, synthesis, in silico and in vitro studies of novel 4-methylthiazole-5-carboxylic acid derivatives as potent anti-cancer agents” (Bioorg Med Chem Lett, 2014):

Columns and labels:
[1] = Lipophilicity, log P of the compound; assay type: physicochemical; settings: octanol/water
MDA-MB-231 [2] = test: Cytotoxicity against human MDA-MB-231 cells assessed as cell viability at 100 ug/ml after 24 to 48 hrs by trypan blue exclusion assay (reference value: 86.21 +/- 1.80%); assay type: functional; settings: read-out: Activity
In short: (§1)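 MDA-MB-231 cells (DMEM, 10% FBS, 2 mM glutamine, 37 °C, 5% CO2) seeded at 2 x 10^5/well and grown 24 h. Compound in fresh medium with 0.1% DMSO (solvent control) for 24–48 h at 37 °C. Floating plus trypsinized adherent cells mixed 1:1 with 0.4% trypan blue and counted by haemocytometer. % viable = (total − dead)/total × 100. Mean SE, n = 3.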

MDA-MB-231 [3] = test: Cytotoxicity against human MDA-MB-231 cells assessed as cell viability at 10 ug/ml after 24 to 48 hrs by trypan blue exclusion assay (reference value: 87.54 +/- 2.11%); assay type: functional; settings: read-out: Activity; in short: as §1
MDA-MB-231 [4] = test: Cytotoxicity against human MDA-MB-231 cells assessed as optical density after 24 hrs by MTT assay (Rvb =2.43 +/- 0.05 nm); assay type: functional
In short: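 Exponentially growing MDA-MB-231 cells were resuspended in medium with 10% FBS, washed with PBS, and treated in fresh medium for 24 h. MTT (5 mg/mL stock in PBS) was then added for 4 h at 37 °C. Formazan was dissolved in DMSO and optical density read at 570 nm.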

Structure (SMILES) | logP [1] | viability at 100 µg/mL (MDA-MB-231 [2]) | viability at 10 µg/mL (MDA-MB-231 [3]) | OD (MDA-MB-231 [4])
Cc1nc(-c2ccc(OCC(C)C)c(C#N)c2)sc1C(=O)NCc1ccc(F)cc1 | 2.86 | 13.1% | 21.8% | 0.33
Cc1nc(-c2ccc(OCC(C)C)c(C#N)c2)sc1C(=O)n1ccc(N)nc1=O | 1.59 | 29.2% | 40.9% | 0.79
Cc1nc(-c2ccc(OCC(C)C)c(C#N)c2)sc1C(=O)O [FEBUXOSTAT] | 1.35 | 27.7% | 38.3% | 0.56
Cc1nc(-c2ccc(OCC(C)C)cc2)sc1C(=O)O | 3.08 | 59.3% | 71.2% | 1.73
Cc1nc(-c2ccc(OCC(C)C)c(C#N)c2)sc1C(=O)Nc1ccccc1 | 4.57 | 50.7% | 62.7% | 1.31
Cc1nc(-c2ccc(OCC(C)C)c(C#N)c2)sc1C(=O)N1CCC(c2noc3cc(F)ccc23)CC1 | 2.7 | 56.3% | 64.6% | 1.65
Cc1nc(-c2ccc(OCC(C)C)c(C#N)c2)sc1C(=O)NCc1ccccc1F | 2.9 | 43.2% | 58.3% | 1.27
Cc1nc(-c2ccc(OCC(C)C)c(C#N)c2)sc1C(=O)OCC(C)C | 0 | 36.2% | 44.2% | 1.16
COC(=O)c1sc(-c2ccc(OCC(C)C)c(C#N)c2)nc1C | 1.63 | 67.6% | 76.7% | 2.27
Cc1ccc(-c2cc(C(F)(F)F)nn2-c2ccc(S(N)(=O)=O)cc2)cc1 [CELECOXIB] | – | 11.4% | 17.3% | 0.27
Cc1nc(-c2ccc(OCC(C)C)c(C#N)c2)sc1C(=O)n1cc(F)c(N)nc1=O | 0.94 | 66.4% | 74.6% | 2.11
Cc1nc(-c2ccc(OCC(C)C)c(C#N)c2)sc1C(=O)NCc1cccc(F)c1 | 2.86 | 54.3% | 64.3% | 1.44
Cc1nc(-c2ccc(OCC(C)C)c(C#N)c2)sc1C(=O)NCc1ccccc1 | 2.2 | 63.5% | 73.6% | 1.89
